HCV NS3 hel inh: inhibitors of HCV NS3 helicase, primary screen, biochemical, Cy5 molecular beacon fluorescence | Hepatitis C virus NS3 helicase | NS3 helicase DNA unwinding | inhibition, % at 10.9 µM | actives 0.56% (n = 290,000) | AID 1800, 2009;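 active means inhibition above the mean of all tested compounds plus 3 SD, set per campaign, cut at about 35% in these data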
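Control set: DMSO versus 110 µM thioflavine S; Material: NS3 helicase fragment of HCV; Measured by: Cy5 fluorescence at 0 and 60 min, beacon hairpin quenching; Read-out basis: percent inhibition from t60/t0 fluorescence ratio; Times: reaction time 60 min, 25 °C; Repeats: single replicate; Compound dosing: single dose, 10.9 µM nominal final, DMSO 0.8% final.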
T cruzi inh: inhibitors of intracellular T. cruzi growth, primary screen, luminescence, NIH3T3 host cells | T. cruzi beta-gal in NIH3T3, 90 h | inhibition, % (no concentration beside the values) | actives 1.4% (n = 300,000);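 active means mean inhibition across valid replicates above about 55%, limit read from the data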;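 further: signal also drops with host cell toxicity which is not excluded here; higher percent means less beta-gal luminescence so fewer parasites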
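Material: NIH/3T3 host cells with β-galactosidase reporter T. cruzi; Input: 5,000 host fibroblasts per well; Medium: DMEM, 2% fetal bovine serum; Compound: 50 nL DMSO compound solution per well; Schedule: 3 h host attachment, then at least 90 h co-culture; Detection: luminescent β-galactosidase signal after 60 min lysis.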
DNA FID counter-1: compounds displacing fluorescent DNA intercalator, primary screen, artefact control for HCV NS3 helicase inhibitor project, biochemical, FID fluorescence. inhibition, % at 7.9 µM. DNA fluorescent intercalator displacement. actives 0.17% (n = 290,000);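 further: higher means more ethidium bromide displaced from hairpin DNA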
MEKK3 PB1 HTS: modulators of MEKK3-MEK5 PB1 binding, primary screen, biochemical, wildtype MEKK3, multiplex bead flow cytometry, Alexa488-MEK5; Mitogen-activated protein kinase kinase kinase 3 (Homo sapiens), Q99759; bead-based flow cytometry, Alexa488-MEK5 binding to MEKK3; actives lie on both sides; 0 = blocked by unlabeled MEK5, 100 = vehicle; binding response (% of control), % at 10 µM; actives 1.4% (n = 290,000); AID 1529, 2009;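 active means binding response more than 3 SD above or below the average of its plate-row segment, actives on both sides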;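 further: Alexa488 bead fluorescence after subtracting the streptavidin-only scavenger bead signal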
Target sequence (Q99759 whole entry, looked up): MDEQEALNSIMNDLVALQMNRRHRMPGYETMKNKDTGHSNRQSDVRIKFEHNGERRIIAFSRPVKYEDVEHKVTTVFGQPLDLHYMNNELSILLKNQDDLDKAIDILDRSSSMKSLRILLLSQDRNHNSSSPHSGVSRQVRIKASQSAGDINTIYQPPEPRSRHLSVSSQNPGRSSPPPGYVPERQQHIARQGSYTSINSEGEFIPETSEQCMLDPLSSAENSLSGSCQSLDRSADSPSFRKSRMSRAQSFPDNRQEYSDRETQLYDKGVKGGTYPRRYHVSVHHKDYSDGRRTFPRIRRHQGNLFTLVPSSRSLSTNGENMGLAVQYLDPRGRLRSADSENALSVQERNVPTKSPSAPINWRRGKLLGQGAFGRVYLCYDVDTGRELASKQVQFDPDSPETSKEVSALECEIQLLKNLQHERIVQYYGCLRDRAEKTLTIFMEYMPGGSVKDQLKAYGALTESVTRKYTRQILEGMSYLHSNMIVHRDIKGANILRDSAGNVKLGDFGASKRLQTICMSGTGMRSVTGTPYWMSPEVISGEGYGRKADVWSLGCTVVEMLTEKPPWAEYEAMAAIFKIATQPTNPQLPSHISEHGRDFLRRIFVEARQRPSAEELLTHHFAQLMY
MEKK2mut PB1 HTS: MEK5 binding signal on mutant MEKK2 PB1, primary screen, biochemical, multiplex bead flow cytometry, Alexa488-MEK5 | Alexa488-MEK5 binding to MEKK2 mutant | percent response, % at 10 µM | actives 0.35% (n = 290,000); in the data active means percent response above about 24%, passing the limit was not always enough
MEKK2 WT-MEK5: modulators of MEK5 binding to wildtype MEKK2, primary screen, biochemical, multiplex bead flow cytometry, Alexa488-MEK5. AID 1531, 2009. Alexa488-MEK5 binding to MEKK2 WT; actives lie on both sides. actives 1.1% (n = 290,000). binding response (% of control), % at 10 µM. Mitogen-activated protein kinase kinase kinase 2 (Homo sapiens), Q9Y2U5; in the data active means binding response below about 67% or above about 130%
NS3 hel confirm: HCV NS3 helicase inhibitors, retest, confirmation, biochemical, Cy5 molecular beacon fluorescence, triplicate; shares compounds with HCV NS3 hel inh; NS3 helicase DNA unwinding; inhibition, % at 10.9 µM; actives 31% (n = 1,600); AID 1943, 2009;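 active means inhibition above the mean of all tested compounds plus 3 SD, cutoff set per campaign, cut at about 36% in these data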
DNA FID counter-2: compounds displacing fluorescent DNA intercalator, artefact control for HCV NS3 helicase inhibitor project, biochemical, FID fluorescence, triplicate | shares compounds with HCV NS3 hel inh | DNA fluorescent intercalator displacement | inhibition, % at 7.9 µM | actives 4% (n = 1,600) | AID 1945, 2009;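 further: higher means more displacement of ethidium bromide from the DNA hairpin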
DNA FID DR: compounds displacing fluorescent intercalator from DNA, dose response, counter-screen for HCV NS3 helicase inhibitor project, biochemical, fluorescence; 120 tested, under 10 active; fluorescent intercalator displacement from DNA; AID 2172, 2009; shares compounds with HCV NS3 hel inh; IC50, µM; call rule not given here
A number is an active result; - = inactive; ? = inconclusive; . = no result given. An excerpt weighted towards active compounds, which were near 4.1% of everything screened. Unless noted, no stated cut-off is given here; in the data, active means inhibition above about 37%; inactive means the rest.

SMILES	HCV NS3 hel inh	T cruzi inh	DNA FID counter-1	MEKK3 PB1 HTS	MEKK2mut PB1 HTS	MEKK2 WT-MEK5	NS3 hel confirm	DNA FID counter-2	others
C/C(=N\NC(=O)c1cc(O)ccc1O)c1cccc(NC(=O)c2ccc(Cl)cc2)c1	40	-	-	-	-	-	-	-
Cc1cc(=O)[nH]c(SCC(=O)NCc2ccco2)n1	-	-	-	-	-	-	.	.
CCCCCCCc1nn2c(=O)cc(O)nc2s1	36	-	-	-	-	-	-	-
COc1cccc(N(CC(=O)N2CCCCCC2)S(C)(=O)=O)c1	-	-	-	-	-	-	.	.
COc1cc(C(=O)N2CCN(c3ccccc3)CC2)c([N+](=O)[O-])cc1OC	-	-	-	-	-	-	.	.
CCOC(=O)c1ccc(NS(=O)(=O)c2c(C)[nH]c(C)c2C(=O)N2CCCCC2)cc1	-	-	-	-	-	-	.	.
CC(C)(C)c1ccc2c(c1)OC(C(=O)N/N=C/c1ccc([N+](=O)[O-])o1)CO2 (stereo not drawn)	51	60	-	-	-	-	-	-
COc1cccc(-c2coc3c(C)c4oc(=O)c(CC(=O)O)c(C)c4cc23)c1	44.2	-	-	-	-	-	58.6	-
COc1ccc(-c2nc3c(c(SCC(=O)Nc4cccc(O)c4)n2)Cc2c(CO)cnc(C)c2O3)cc1	70	-	-	-	-	-	-	-
O=C(/C=C/c1ccco1)Nc1nc(-c2ccc(F)c(F)c2)cs1	54	-	-	-	-	-	-	-
NS(=O)(=O)c1cccc(NC(=O)Cc2ccc(Cl)c(Cl)c2)c1	-	-	-	-	-	-	.	.
Cc1onc(-c2ccccc2Cl)c1C(=O)Oc1cccc2cccnc12	-	-	-	-	-	-	.	.
O=C(CSc1ccc(Br)c2cccc(Cl)c12)Nc1ccc(S(=O)(=O)Nc2nccs2)cc1	38	-	-	-	-	-	38	-
Cc1ccc(C(=O)NNC2=Nc3cccc4cccc2c34)cc1	-	-	-	-	-	-	.	.
Cc1ccc(S(=O)(=O)NC(=O)c2cc(C)n(-c3ccc(N(C)C)cc3)c2C)cc1	42	-	-	-	-	-	-	-
[N-]=[N+]=NC[C@H](Cc1ccccc1)N1CC[C@@H](O)CCC1=O	-	-	-	-	-	-	.	.
COc1ccc(NC(=O)NNC(=O)c2ccccc2-n2cccc2)cc1OC	-	-	-	-	-	-	.	.
CC(=O)/C(=C\N(C)C)Sc1ccc(Cl)cc1	-	-	-	?	-	?	.	.
Cc1ccc(/C=C/C(=O)Nc2ncc(C)s2)o1	50.3	-	-	-	-	-	-	-
O=C(Nc1cccc2nsnc12)c1ccc(-c2cccc(Cl)c2)o1	40	.	-	-	-	-	-	-
COc1ccc(NC(=O)Cn2cnc3sc(C)c(S(=O)(=O)N4CCOCC4)c3c2=O)c(OC)c1	-	-	-	-	-	-	.	.
Cc1ccc(S(=O)(=O)NC(=O)Nc2ccc(N(C)C)cc2)cc1	51	57	-	-	-	-	70	-
C[C@@H](CN=[N+]=[N-])CN1CC[C@H](O)CCC1=O	37	-	-	-	-	-	-	-
O=C(c1ccccc1Oc1ccc([N+](=O)[O-])cc1)N1CCOCC1	-	-	-	-	-	-	.	.
Cc1ccc(NC(N)=S)cc1	36	-	-	-	-	-	-	-
SMILES	HCV NS3 hel inh	T cruzi inh	DNA FID counter-1	MEKK3 PB1 HTS	MEKK2mut PB1 HTS	MEKK2 WT-MEK5	NS3 hel confirm	DNA FID counter-2	others
Oc1ccc(N=Nc2cccc(C(F)(F)F)c2)cc1C=Nc1ccc(N2CCOCC2)cc1	45	-	-	-	-	-	-	39
O=c1c2c(-c3ccco3)csc2nc(SCc2cn3cccnc3n2)n1-c1ccccc1	62	-	-	-	-	-	94	-	DNA FID DR=-
C/C(=N\Nc1ccccn1)c1ccc2c(c1)OCO2	-	-	-	-	-	-	.	.
COc1ccc(CCC(=O)O)cc1OC	-	-	-	-	-	-	.	.
COc1cc(CN2CCN(CC#Cc3ccccc3)CC2CCO)cc(OC)c1 (stereo not drawn)	-	-	-	-	-	-	.	.
CSc1nc(-c2ccccc2)nn1C(=O)c1ccccc1	-	-	-	.	.	.	.	.
Cc1ccc(CNc2ccc(N3CCOCC3)cc2)s1	-	-	-	-	-	-	.	.
Nc1nnc(SCC(=O)NC2CCCC2)s1	-	-	-	-	-	-	.	.
O=C1C2C3C=CC(C4CC34)C2C(=O)N1c1cccc2ccccc12 (stereo not drawn)	-	-	-	-	-	-	.	.
CC1=Nc2ccccc2/C1=C/c1c(N)n2c(S(=O)(=O)CC(C)C)nsc2nc1=O	36	-	-	-	-	-	54	-
COc1cc(/C=C2\SC(=S)N(C(C(=O)O)c3ccccc3)C2=O)ccc1O (stereo not drawn)	43	-	-	-	-	-	75	-
CCCn1c(C(C)Nc2nc(-c3ccc(Cl)c([N+](=O)[O-])c3)cs2)nc2cc(Cl)c(N3CCCCC3)cc21 (stereo not drawn)	92	-	-	-	-	-	-	-
C[C@@H](CSc1ccccc1)CN1CC[C@H](O)CCC1=O	44	-	-	-	-	-	-	-
Cc1ccc2nc(N3C(=O)C(O)=C(C(=O)c4ccc(C)o4)C3c3cccc(O)c3)sc2c1 (stereo not drawn)	44	-	-	-	-	-	106	-
O=c1[nH]c(=S)[nH]c2c1C(c1ccc(Br)cc1)c1c([nH]c(=S)[nH]c1=O)O2	43	-	-	-	-	-	75	-
C/C(=N/NC(=O)c1ccc(C(C)(C)C)cc1)c1ccccn1	.	-	.	.	.	.	.	.
CCC(C)NC(=O)CSc1nnc(-c2ccc(Cl)cc2)n1N (stereo not drawn)	-	-	-	-	-	-	.	.

Screening results as filed in PubChem BioAssay.
